Measurements taken from ChEMBL document CHEMBL1667787, “Synthesis and in vitro cytotoxicity evaluation of some fluorinated hexahydropyrimidine derivatives” (Bioorg Med Chem Lett, 2011).
pIC50: −log10 of the molar value.

Experiment: Cytotoxicity against human COLO320 cells after 72 hrs by Alamar Blue assay
Assay type: functional, cell-based
Conditions: COLO 320, 72 h
Outline: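 COLO 320 HSR cells (ATCC) kept in RPMI 1640 with 10% FBS, bicarbonate, pyruvate, Hepes and antibiotics at 37 °C, 5% CO2. Seeded 1 × 10^4 cells/well, attached 24 h, then exposed 72 h to compound or DMSO vehicle. AlamarBlue added 1:10, incubated overnight at 37 °C, fluorescence read at 560 nm excitation/590 nm emission. Triplicates, means; IC50 by linear regression.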
Compound `CCOC(=O)C1=C(C(F)(F)F)NC(SCC(=O)c2ccc(C(F)(F)F)cc2)NC1c1ccc2c(c1)OCO2` (stereo unspecified) has a pIC50 of 5.09.
`CCOC(=O)[C@@H]1[C@@H](c2ccc3c(c2)OCO3)NC(=S)N[C@@]1(O)C(F)(F)F` showed a pIC50 of 4.12.
`O=C(c1cccs1)[C@@H]1[C@@H](c2ccc3c(c2)OCO3)NC(=S)N[C@@]1(O)C(F)(F)F` gave a pIC50 of 4.20.
`O=C(c1cccs1)[C@@H]1[C@@H](c2cccc(O)c2)NC(=S)N[C@@]1(O)C(F)(F)F` showed a pIC50 of 4.14.
Work on `COc1ccc([C@H]2NC(=S)N[C@@](O)(C(F)(F)F)[C@@H]2C(=O)c2ccco2)cc1` yielded a pIC50 of 4.94.
Compound `O=C(c1ccco1)[C@@H]1[C@@H](c2ccccc2)NC(=S)N[C@@]1(O)C(F)(F)F` has a pIC50 of 4.20.
With `COc1ccc([C@H]2NC(=S)N[C@@](O)(C(F)(F)F)[C@@H]2C(=O)c2cccs2)cc1` the pIC50 was 4.12.
`CCOC(=O)[C@@H]1[C@@H](c2ccccc2Br)NC(=S)N[C@@]1(O)C(F)(F)F` showed a pIC50 of 4.14.
`O=C(c1ccc2ccccc2c1)[C@@H]1[C@@H](c2ccc3c(c2)OCO3)NC(=S)N[C@@]1(O)C(F)(F)F` gave a pIC50 of 5.00.
In the case of `O=C(c1ccco1)[C@@H]1[C@@H](c2cccc(O)c2)NC(=S)N[C@@]1(O)C(F)(F)F`, the pIC50 was less than 4.00.
`O=C(c1ccco1)[C@@H]1[C@@H](c2ccc3c(c2)OCO3)NC(=S)N[C@@]1(O)C(F)(F)F` gave a pIC50 of 4.17.
Work on `CCOC(=O)[C@@H]1[C@@H](c2ccc(F)cc2)NC(=S)N[C@@]1(O)C(F)(F)F` yielded a pIC50 of 4.12.
`COC(=O)[C@@H]1[C@@H](c2cccc(O)c2)NC(=S)N[C@@]1(O)C(F)(F)F` gave a pIC50 of less than 4.00.
With `CCOC(=O)[C@@H]1[C@@H](c2cccc(O)c2)NC(=S)N[C@@]1(O)C(F)(F)F` the pIC50 was less than 4.00.
Compound `CCOC(=O)[C@@H]1[C@@H](c2cccc(C#N)c2)NC(=S)N[C@@]1(O)C(F)(F)F` has a pIC50 of less than 4.00.
For `CCOC(=O)C1=C(C(F)(F)F)NC(=S)NC1c1ccc2c(c1)OCO2` (stereo unspecified), the pIC50 was 4.91.
